The text below walks through data of ChEMBL document CHEMBL1131297, “N-(2-Benzoylphenyl)-L-tyrosine PPARgamma agonists. 3. Structure-activity relationship and optimization of the N-aryl substituent” (J Med Chem, 1998).

The test system of series [1] is Rattus norvegicus. In words: Compound was tested in vivo for Antihyperglycemic activity in diabetic rats, activity is expressed as percent reduction of HbA-1c. The format is functional. An outline of the steps:
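Male ZDF rats, nine weeks old, 8 per group, were matched at baseline on plasma glucose. They were dosed orally by gavage twice daily for 17 days at the maximum test dose. Glycosylated hemoglobin was measured on day 17. Data are mean ± SEM percent reduction relative to the vehicle control group.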

Series [2] is filed under the species Rattus norvegicus. The experiment in a line: Compound was tested for Antihyperlipidemic activity, activity is expressed as percent reduction of NEFAs. The format is functional. An outline of the steps: (§1)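 Nine-week-old male Zucker diabetic fatty rats, n = 8/group, baseline-matched for plasma glucose. The highest test dose was given twice daily by oral gavage for 17 days. Tail-vein blood was drawn on days 0, 3, 7 and 17 for plasma glucose, insulin, triglycerides and NEFAs. The value is mean ± SEM percent reduction versus vehicle controls on day 17.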

For series [3], the species on record is Rattus norvegicus. In words: Compound was tested for Antihyperlipidemic activity, activity is expressed as percent reduction of Triglycerides. The series is classed as functional. An outline of the steps:
as §1

Series [4] deals with Rattus norvegicus. The experiment in a line: Compound was tested in vivo for Antihyperglycemic activity in diabetic rats, activity is expressed as percent reduction of plasma glucose. The series is classed as functional. An outline of the steps: as §1
The nature of series [5]: Solubility in pH 7.4 Phosphate buffer. The format is physicochemical. An outline of the steps:
(§2)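 Solubility in 0.06 M phosphate buffer, pH 7.4, in temperature-controlled shaking water baths. Samples were drawn, passed through a 0.22-µm filter, diluted in water/acetonitrile (60:40), and quantified by HPLC on a phenyl reverse-phase column. Reported in mg/mL.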

Series [6] in a line: Solubility in simulated gastric fluid. The format is physicochemical. As to conditions: read-out: S. Put shortly:
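Solubility in simulated gastric fluid, pH 1.2, in temperature-controlled shaking water baths. Samples were drawn, passed through a 0.22-µm filter, diluted in water/acetonitrile (60:40), and quantified by HPLC on a phenyl reverse-phase column.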

Series [7] can be described thus: Solubility in phosphate buffer at pH 7.4. The format is physicochemical. Put shortly: as §2

The structures appear in SMILES notation. Converted amounts (≈) assume the structure as drawn.

Take `Cc1c(C)c2c(c(C)c1O)CCC(C)(COc1ccc(CC3SC(=O)NC3=O)cc1)O2` (configuration not stated) [TROGLITAZONE]: the Reduction in series [1] worked out at 35%; in series [2], 81%; in series [3] it was 85%; in series [4], 59%.

Consider `Cc1oc(-c2ccccc2)nc1CCOc1ccc(C[C@H](Nc2ccccc2C(=O)c2ccccc2)C(=O)O)cc1` [FARGLITAZAR], for which the solubility in series [5] and in series [6] was under 1 µg/mL in each case.

Take `COC(=O)c1ccccc1N[C@@H](Cc1ccc(OCCc2nc(-c3ccccc3)oc2C)cc1)C(=O)O` [GW7845]: the Reduction turned out to be 40% in series [1], 87% in series [2], 82% in series [3] and 67% in series [4]. The results for the solubility in series [7] and in series [6] were 300 µg/mL (≈ 599 µM) and under 2 µg/mL, respectively.
